MEKK3 PB1 HTS = MEKK3-MEK5 PB1 interaction, increase or decrease. Q99759. bead-based flow cytometry, Alexa488-MEK5 binding to MEKK3; actives lie on both sides; 0 = blocked by unlabeled MEK5, 100 = vehicle. binding response (% of control), % at 10 µM. 1.4% of 290,000 active. AID 1529;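 active = binding response more than 3 SD above or below the average of its plate-row segment, actives on both sides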;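 note: Alexa488 bead fluorescence after subtracting the streptavidin-only scavenger bead signal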
MEKK2 WT-MEK5 = raises or lowers MEK5 binding to wildtype human MEKK2 PB1 domain | Q9Y2U5 | bead flow cytometry, Alexa488-MEK5 binding to MEKK2 WT; actives lie on both sides | binding response (% of control), % at 10 µM | 1.1% of 290,000 active | AID 1531; in the data active = binding response below about 67% or above about 130%
Apaf-1 inh = inhibitors of human Apaf-1 apoptosome | O14727 | reconstituted apoptosome caspase-3 activity, DEVD-Rh110 fluorescence | 0.71% of 330,000 active | inhibition, % at 20 µM; active = inhibition of at least 40% at 20 µM;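 note: plate controls were DMSO wells for no effect and DEVD-CHO caspase inhibitor wells for full effect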
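Material: reconstituted apoptosome with Apaf-1, cytochrome c, caspase-9, procaspase-3, dATP. Technique: Rh110 fluorescence intensity. Buffer or medium: pH 7.5 Hepes buffer with CHAPS, BSA, DTT. Times: 30 min plus 50 min, RT.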
PREPL inh = human PREPL enzyme inhibition | AID 2751 | 0.68% of 320,000 active | Q4J6C6 | recombinant PREPL, fluorescence polarization activity-based probe | inhibition, % at 5.96 µM;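 note: 0% = enzyme with DMSO and 100% = wells lacking enzyme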
Target sequence (Q4J6C6 whole entry, looked up): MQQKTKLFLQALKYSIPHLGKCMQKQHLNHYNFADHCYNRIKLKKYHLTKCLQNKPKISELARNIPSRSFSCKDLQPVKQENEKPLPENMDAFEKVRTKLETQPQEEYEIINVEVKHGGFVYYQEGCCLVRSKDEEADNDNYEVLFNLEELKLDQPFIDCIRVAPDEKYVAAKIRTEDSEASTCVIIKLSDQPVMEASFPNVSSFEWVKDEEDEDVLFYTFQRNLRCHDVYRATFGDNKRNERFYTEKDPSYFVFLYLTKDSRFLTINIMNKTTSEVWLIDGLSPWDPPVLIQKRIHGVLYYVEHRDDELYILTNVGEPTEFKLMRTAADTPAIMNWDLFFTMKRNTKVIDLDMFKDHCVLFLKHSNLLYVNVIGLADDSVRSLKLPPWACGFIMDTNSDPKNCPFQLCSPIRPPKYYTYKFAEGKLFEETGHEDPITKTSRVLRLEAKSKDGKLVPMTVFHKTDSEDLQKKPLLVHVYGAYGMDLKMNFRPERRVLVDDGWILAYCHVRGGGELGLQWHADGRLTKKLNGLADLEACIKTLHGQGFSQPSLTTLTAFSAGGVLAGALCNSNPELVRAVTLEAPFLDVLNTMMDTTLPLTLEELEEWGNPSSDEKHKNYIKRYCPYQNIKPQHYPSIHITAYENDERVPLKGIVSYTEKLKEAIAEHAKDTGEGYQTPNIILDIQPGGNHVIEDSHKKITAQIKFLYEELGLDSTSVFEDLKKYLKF
MEKK2 mut-MEK5 = signal of MEK5 binding to mutant human MEKK2 PB1 domain | 0.35% of 290,000 active | bead flow cytometry, Alexa488-MEK5 binding to MEKK2 mutant | AID 1530 | percent response, % at 10 µM; in the data active = percent response above about 24%, passing the limit was not always enough
UBC13 inh = inhibitors of human UBC13 polyubiquitin chain formation; AID 485273; P61088; TR-FRET; inhibition, % at 20 µM; 0.47% of 330,000 active; in the data active = inhibition above about 45%, passing the limit was not always enough
PREPL inh cf = human PREPL inhibition, confirmation; 67% of 2,000 active; inhibition, % at 5.96 µM; AID 2803; shares compounds with PREPL inh; recombinant PREPL, fluorescence polarization activity probe;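 note: 0% = protein with DMSO and 100% = wells lacking protein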
An asterisk follows results filed as active; / = no result given. Rows were chosen to be rich in hits. Some 3.1% of all compounds tested hit in one or more screens of this group. Cut-off read from the data, not from the text of the source, unless noted: active = inhibition above about 43%; inactive = the rest.

SMILES	MEKK3 PB1 HTS	MEKK2 WT-MEK5	Apaf-1 inh	PREPL inh	MEKK2 mut-MEK5	UBC13 inh	PREPL inh cf
CC(C)CC(c1nnnn1Cc1cccs1)N1CCN(c2nc3ccccc3s2)CC1 (centres undefined)	101.0	101.0	29.7	44.3*	2.0	-1.1	33.0
Cc1cccc2cc(-c3ccccc3)c(-c3ccccc3)c[n+]12	86.0	80.0	/	57.9*	-2.0	/	45.6*
Cc1nn(C)cc1C(C(=O)NC1CCCCC1)N(Cc1ccccc1Cl)C(=O)c1cnccn1 (centres undefined)	99.0	98.0	1.8	-2.4	-9.0	-3.8	/
Cc1cc(C)c2sc(N(CCN(C)C)C(=O)c3cc(Cl)sc3Cl)nc2c1	108.0	132.0	2.3	-12.7	15.0	2.7	/
COc1ccc(C2c3ccc4ccccc4c3Oc3ncn(CCN4CCOCC4)c(=N)c32)cc1OC (centres undefined)	98.0	115.0	17.9	46.2*	15.0	-2.1	35.6
COc1cc2nc(SCc3ccc(C(F)(F)F)cc3)n(Cc3cccs3)c(=N)c2cc1OC	96.0	96.0	-8.7	4.8	-11.0	12.7	/
COc1ccc(OCC(=O)NNc2c3ccccc3nc3ccccc23)cc1	98.0	91.0	8.1	43.7*	-10.0	-88.5	50.2*
Cc1cc(SCC(=O)O)nc2ccccc12	102.0	101.0	2.3	-7.3	-6.0	6.6	/
C#Cc1ccc([C@@H]2C=C(C(=O)N3CCOCC3)O[C@H](OCc3ccc(CO)cc3)C2)cc1	102.0	101.0	7.9	44.6*	0.0	10.0	43.8*
Oc1c(CN2CCOCC2)cc(COCc2ccccc2)c2cccnc12	104.0	95.0	/	56.2*	11.0	/	64.5*
O=c1c2ccccc2c(C=NCCCN2CCOCC2)c(O)n1Cc1ccc2c(c1)OCO2	98.0	110.0	14.9	43.7*	3.0	20.6	27.4
Cc1ccccc1C(=O)N1CCC(C(=O)Nc2ccc(F)cc2)CC1	104.0	100.0	0.9	3.4	2.0	2.8	/
COC(=O)c1sccc1-c1ccc(/C=N/OC(=O)c2ccccc2)o1	96.0	92.0	12.8	43.4*	-2.0	-9.1	38.1
COc1cccc(/C=N/Nc2ccc([N+](=O)[O-])cn2)c1O	104.0	102.0	5.5	56.1*	3.0	-61.8	18.3
Nc1nc(-c2ccccc2)c(N=Nc2ccccc2Cl)s1	79.0	88.0	28.3	61.4*	-2.0	-196.7	62.2*
Clc1ccc(C2=C3CCCCn4c(-c5ccccc5)c[n+](c43)C2)cc1	103.0	128.0	32.8	50.0*	10.0	14.3	27.2
Cc1ccc2nc(-c3sc4nc(C)cc(C)c4c3N)[nH]c2c1	98.0	94.0	21.5	72.8*	4.0	1.1	37.3
Cc1[nH]c2ccc(C(=O)NCCCN3CCCCCC3)cc2c1C	107.0	173.0*	23.1	46.1*	27.0*	14.4	32.0
CON(C)C(=O)CC(CNC(=O)OC(C)(C)C)c1ccc(Cl)cc1 (centres undefined)	/	/	12.3	8.6	/	3.8	/
O=C(CN1C(=O)c2ccc([N+](=O)[O-])cc2C1=O)NC1CCCCCC1	/	/	0.7	-1.4	/	-8.8	/
Cn1c(NC(=O)C[n+]2cc(-c3ccc(Cl)cc3)n3c2CCC3)cc(=O)n(C)c1=O	95.0	94.0	5.8	43.1*	-1.0	6.3	45.5*
COc1ccccc1/C=C/C(=O)NCC(=O)N/N=C/c1cc(Br)ccc1OC	101.0	95.0	17.2	17.0	-3.0	0.0	/
COc1cc(OC)cc(-c2c(-c3cccs3)c3cc(-c4ccc(OCc5ccccc5)cc4)ccc3n2C)c1	/	/	18.7	72.4*	/	40.4	4.0
Fc1ccc(N2CCN(c3cnc4ccccc4n3)CC2)cc1	109.0	107.0	11.7	45.3*	6.0	5.4	38.9

Assay outcomes: PubChem, several laboratories
